Assay results: ChEMBL document CHEMBL1149503, “Growth inhibition of human cancer cells in vitro by T-type calcium channel blockers” (Bioorg Med Chem Lett, 2006)
The source made the active and inactive calls. No cut-off for these calls is given here.

Tests used:
KB = test: Inhibition of human KB cell growth by SRB assay; assay type: functional
Outline: (§1)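 Cells grown in RPMI 1640 with 10% heat-inactivated FBS, 37 °C, 5% CO2. Seeded, exposed to various sample concentrations in triplicate for 72 h, then formalin-fixed 30 min at room temperature. Stained with 0.4% SRB 30 min, washed with 1% acetic acid, bound dye dissolved in 10 mM unbuffered Tris base, OD read at 520 nm. GI50 from dose–response curves, three independent experiments.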

[1] = test system: T-type calcium channel Cav3.1 (α1G); test: Inhibition of T-type calcium channel Cav3.1; conditions: Homo sapiens
SK-MEL-2 = test: Inhibition of human SK-MEL-2 cell growth by SRB assay; assay type: functional, cell-based; outline: as §1
[2] = target: Voltage-dependent T-type calcium channel subunit alpha-1G (Homo sapiens) (UniProt O43497); test: Inhibition of T type calcium channel subunit alpha-1G at 10 uM in HEK293 cells; assay type: cell-based
Voltage-dependent T-type calcium channel subunit alpha-1G (Homo sapiens), sequence (O43497 whole entry): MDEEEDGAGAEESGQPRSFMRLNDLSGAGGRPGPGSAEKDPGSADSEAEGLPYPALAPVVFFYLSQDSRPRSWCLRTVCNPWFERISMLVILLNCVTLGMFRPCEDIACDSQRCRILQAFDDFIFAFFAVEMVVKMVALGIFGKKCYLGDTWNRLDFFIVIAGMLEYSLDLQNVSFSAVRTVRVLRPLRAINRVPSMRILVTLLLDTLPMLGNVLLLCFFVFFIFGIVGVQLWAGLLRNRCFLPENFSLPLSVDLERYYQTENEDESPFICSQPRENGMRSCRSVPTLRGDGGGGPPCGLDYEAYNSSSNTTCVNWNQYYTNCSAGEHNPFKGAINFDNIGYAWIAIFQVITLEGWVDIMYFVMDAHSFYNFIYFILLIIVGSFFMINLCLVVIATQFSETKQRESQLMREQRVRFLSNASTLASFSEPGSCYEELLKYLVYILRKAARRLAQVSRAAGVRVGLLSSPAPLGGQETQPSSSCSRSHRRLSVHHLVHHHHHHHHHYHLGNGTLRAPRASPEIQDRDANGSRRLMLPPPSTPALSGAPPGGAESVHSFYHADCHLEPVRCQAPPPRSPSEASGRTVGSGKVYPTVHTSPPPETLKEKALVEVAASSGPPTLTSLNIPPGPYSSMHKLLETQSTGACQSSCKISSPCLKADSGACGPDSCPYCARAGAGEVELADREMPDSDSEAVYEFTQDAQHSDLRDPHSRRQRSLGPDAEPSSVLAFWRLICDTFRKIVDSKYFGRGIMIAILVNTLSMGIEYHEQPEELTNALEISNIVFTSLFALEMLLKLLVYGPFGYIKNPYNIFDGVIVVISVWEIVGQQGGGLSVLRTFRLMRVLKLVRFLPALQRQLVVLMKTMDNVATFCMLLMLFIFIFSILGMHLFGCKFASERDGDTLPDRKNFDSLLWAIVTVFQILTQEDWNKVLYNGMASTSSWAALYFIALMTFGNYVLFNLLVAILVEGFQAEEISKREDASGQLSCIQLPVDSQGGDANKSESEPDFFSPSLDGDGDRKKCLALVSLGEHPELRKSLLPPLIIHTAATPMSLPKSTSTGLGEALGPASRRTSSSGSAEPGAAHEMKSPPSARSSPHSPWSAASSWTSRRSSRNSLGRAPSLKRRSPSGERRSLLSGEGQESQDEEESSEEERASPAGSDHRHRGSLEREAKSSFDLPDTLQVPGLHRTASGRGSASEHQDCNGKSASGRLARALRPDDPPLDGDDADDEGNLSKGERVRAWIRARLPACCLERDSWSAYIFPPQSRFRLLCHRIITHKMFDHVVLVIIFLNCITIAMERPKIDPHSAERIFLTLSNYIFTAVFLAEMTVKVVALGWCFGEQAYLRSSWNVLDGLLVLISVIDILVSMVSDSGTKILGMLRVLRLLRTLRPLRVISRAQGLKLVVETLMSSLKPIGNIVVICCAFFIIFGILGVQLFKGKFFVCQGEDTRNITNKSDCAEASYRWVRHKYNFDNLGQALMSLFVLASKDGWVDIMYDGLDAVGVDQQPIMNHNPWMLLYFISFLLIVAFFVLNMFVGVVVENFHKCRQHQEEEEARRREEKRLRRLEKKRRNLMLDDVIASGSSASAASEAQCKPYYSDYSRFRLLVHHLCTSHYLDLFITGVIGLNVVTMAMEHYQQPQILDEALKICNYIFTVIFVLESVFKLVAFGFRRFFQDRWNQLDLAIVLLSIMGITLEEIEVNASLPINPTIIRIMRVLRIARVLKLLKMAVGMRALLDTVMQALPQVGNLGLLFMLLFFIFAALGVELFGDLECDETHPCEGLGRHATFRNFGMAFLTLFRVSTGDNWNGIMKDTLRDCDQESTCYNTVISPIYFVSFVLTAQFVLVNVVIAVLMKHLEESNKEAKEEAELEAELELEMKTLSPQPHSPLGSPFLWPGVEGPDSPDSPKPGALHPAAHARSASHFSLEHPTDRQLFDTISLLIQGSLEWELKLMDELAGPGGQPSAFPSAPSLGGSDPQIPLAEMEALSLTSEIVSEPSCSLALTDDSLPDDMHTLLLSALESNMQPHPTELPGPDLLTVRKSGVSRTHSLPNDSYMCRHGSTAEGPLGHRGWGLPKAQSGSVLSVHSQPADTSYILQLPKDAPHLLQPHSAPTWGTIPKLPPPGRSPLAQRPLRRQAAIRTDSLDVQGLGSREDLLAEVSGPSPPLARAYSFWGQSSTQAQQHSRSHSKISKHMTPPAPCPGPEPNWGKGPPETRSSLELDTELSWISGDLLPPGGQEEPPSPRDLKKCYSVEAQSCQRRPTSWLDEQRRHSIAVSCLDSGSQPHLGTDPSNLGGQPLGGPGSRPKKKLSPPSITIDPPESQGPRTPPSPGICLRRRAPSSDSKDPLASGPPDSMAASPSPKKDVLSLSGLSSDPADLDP
Outline: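 Whole-cell patch clamp on α1G T-type channel expressed in HEK293 cells, test compound at 10 µM. Currents evoked every 15 s by 50 ms depolarizing step from 100 to 30 mV (signs as printed). % inhibition = 100[(C−D)/C], C and D being peak current before and with drug. Three independent experiments.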

HEK293 = test: Cytotoxicity against HEK293 cells at 100 uM; assay type: functional, cell-based; conditions: Homo sapiens
SK-OV-3 = test: Inhibition of human SKOV3 cell growth by SRB assay; assay type: functional; outline: as §1
A549 = test: Inhibition of human A549 cell growth by SRB assay; assay type: functional; outline: as §1
[3] = target: Voltage-dependent N-type calcium channel subunit alpha-1B (Homo sapiens) (UniProt Q00975); test: Inhibition of N type calcium channel subunit Alpha-1B at 10 uM in HEK293 cells; assay type: cell-based
Voltage-dependent N-type calcium channel subunit alpha-1B (Homo sapiens), sequence (Q00975 whole entry, looked up): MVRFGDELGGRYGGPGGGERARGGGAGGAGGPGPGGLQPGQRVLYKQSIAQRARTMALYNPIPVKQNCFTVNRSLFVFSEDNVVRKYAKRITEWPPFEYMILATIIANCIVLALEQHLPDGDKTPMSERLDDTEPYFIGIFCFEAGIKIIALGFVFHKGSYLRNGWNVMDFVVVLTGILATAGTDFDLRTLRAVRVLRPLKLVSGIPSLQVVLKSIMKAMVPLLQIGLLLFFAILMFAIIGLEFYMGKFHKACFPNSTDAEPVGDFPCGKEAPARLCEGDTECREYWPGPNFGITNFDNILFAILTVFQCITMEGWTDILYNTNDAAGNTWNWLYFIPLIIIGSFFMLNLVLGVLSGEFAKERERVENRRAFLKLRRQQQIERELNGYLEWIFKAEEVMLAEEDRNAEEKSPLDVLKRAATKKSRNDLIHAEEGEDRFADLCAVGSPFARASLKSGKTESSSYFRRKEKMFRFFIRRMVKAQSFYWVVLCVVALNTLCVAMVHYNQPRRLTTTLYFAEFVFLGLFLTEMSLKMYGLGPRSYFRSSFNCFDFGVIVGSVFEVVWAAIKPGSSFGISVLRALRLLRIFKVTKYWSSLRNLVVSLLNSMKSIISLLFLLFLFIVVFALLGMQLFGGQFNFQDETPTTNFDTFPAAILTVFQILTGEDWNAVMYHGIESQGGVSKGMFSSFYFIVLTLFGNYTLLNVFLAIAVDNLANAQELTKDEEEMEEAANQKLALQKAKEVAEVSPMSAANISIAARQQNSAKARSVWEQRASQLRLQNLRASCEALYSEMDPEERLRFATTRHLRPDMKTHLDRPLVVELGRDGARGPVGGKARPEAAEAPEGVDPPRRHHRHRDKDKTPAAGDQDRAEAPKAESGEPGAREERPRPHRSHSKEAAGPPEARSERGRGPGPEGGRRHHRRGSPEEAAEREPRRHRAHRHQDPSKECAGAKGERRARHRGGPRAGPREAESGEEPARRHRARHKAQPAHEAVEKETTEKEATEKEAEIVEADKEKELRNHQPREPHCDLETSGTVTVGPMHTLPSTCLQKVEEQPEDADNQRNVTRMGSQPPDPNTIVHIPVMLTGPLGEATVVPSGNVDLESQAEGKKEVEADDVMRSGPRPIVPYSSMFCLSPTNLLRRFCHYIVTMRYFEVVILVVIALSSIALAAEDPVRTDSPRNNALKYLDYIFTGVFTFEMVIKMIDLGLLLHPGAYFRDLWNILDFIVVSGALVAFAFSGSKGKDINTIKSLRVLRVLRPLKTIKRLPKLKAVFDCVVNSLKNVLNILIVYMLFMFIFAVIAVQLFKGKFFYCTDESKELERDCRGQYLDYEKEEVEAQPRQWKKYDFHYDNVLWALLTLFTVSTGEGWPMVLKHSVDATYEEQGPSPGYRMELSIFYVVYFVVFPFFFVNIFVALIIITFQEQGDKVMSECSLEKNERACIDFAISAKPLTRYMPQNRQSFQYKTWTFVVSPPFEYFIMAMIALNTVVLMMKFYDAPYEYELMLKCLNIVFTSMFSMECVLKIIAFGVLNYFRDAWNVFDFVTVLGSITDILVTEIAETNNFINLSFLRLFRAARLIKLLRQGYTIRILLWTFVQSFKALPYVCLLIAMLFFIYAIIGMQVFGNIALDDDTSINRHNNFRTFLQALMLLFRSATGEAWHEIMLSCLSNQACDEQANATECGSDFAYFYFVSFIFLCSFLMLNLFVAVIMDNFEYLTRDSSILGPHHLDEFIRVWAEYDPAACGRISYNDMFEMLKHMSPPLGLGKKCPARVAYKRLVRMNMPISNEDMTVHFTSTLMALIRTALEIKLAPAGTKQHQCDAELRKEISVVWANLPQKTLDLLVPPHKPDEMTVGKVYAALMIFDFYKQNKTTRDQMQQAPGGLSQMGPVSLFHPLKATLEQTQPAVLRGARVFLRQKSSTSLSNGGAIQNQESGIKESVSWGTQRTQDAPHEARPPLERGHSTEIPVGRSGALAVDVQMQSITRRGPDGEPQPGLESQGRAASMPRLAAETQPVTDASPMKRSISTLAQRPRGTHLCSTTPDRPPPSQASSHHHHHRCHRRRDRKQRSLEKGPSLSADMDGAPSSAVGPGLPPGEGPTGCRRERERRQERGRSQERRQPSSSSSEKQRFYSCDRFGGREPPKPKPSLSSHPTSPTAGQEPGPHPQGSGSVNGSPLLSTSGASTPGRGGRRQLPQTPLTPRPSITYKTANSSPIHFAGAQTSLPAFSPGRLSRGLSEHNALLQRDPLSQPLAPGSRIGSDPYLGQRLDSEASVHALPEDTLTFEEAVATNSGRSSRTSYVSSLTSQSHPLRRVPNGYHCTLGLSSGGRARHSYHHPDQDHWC

HCT-15 = test: Inhibition of human HCT15 cell growth by SRB assay; assay type: functional; outline: as §1

| GI50 (KB) | IC50 [1] | GI50 (SK-MEL-2) | inhibition [2] | GI50 (SK-OV-3) | GI50 (A549) | Activity [3] | GI50 (HCT-15) | inhibition [3] | SMILES | Activity (HEK293) |
| --- | --- | --- | --- | --- | --- | --- | --- | --- | --- | --- |
| 108 µM |  | 42.5 µM | 59.3% | 77.8 µM | 95.1 µM |  | 74.2 µM | 9.3% | CCN1C(N2CCCCC2)=Nc2ccccc2C1CC(=O)NCc1ccccc1 (centres undefined) | Not toxic |
| 33.8 µM |  | 24.2 µM | 81.3% | 33.4 µM | 39.2 µM |  | 33.9 µM | 8.9% | CCN1C(N(C)C)=Nc2ccccc2C1CC(=O)NCc1ccc(NS(=O)(=O)c2ccc(C)cc2)cc1 (centres undefined) | Not toxic |
| > 200 µM |  | 50.2 µM | 34.4% | > 200 µM | > 200 µM |  | > 200 µM | 27.6% | CCN1C(N(C)C)=Nc2ccccc2C1CC(=O)NCc1ccccc1 (centres undefined) | Not toxic |
| 41.6 µM |  | 31.4 µM | 62.7% | 46.5 µM | 66.1 µM | inactive | 38.6 µM |  | CCN1C(N(C)C)=Nc2ccccc2C1CC(=O)NCc1ccc(NS(=O)(=O)c2ccc(F)cc2)cc1 (centres undefined) | Not toxic |

The remaining lines, values behind:

| SMILES | GI50 (KB) | IC50 [1] | GI50 (SK-MEL-2) | inhibition [2] | GI50 (SK-OV-3) | GI50 (A549) | Activity [3] | GI50 (HCT-15) | inhibition [3] | Activity (HEK293) |
| --- | --- | --- | --- | --- | --- | --- | --- | --- | --- | --- |
| CCN1C(N2CCCCC2)=Nc2ccccc2C1CC(=O)NCc1ccc(NS(=O)(=O)c2ccc(C)cc2)cc1 (centres undefined) | 22.3 µM | 0.96 µM | 3.52 µM | 91.3% | 22.8 µM | 23 µM | inactive | 25.7 µM |  | Not toxic |
| Cc1ccc(S(=O)(=O)Nc2ccc(CNC(=O)CC3c4ccccc4N=C(N4CCCCC4)N3c3ccccc3)cc2)cc1 (centres undefined) | 3.11 µM | 0.17 µM | 2.7 µM |  | 2.93 µM | 3.06 µM |  | 2.8 µM | 14.1% | Not toxic |
| COC(=O)CC1c2ccccc2N=C(NCCCCCN)N1c1ccc(-c2ccccc2)cc1 (centres undefined) | 3.77 µM | 0.56 µM | 3.32 µM |  | 3.24 µM | 3.39 µM | inactive | 3.64 µM |  | Not toxic |
| Nc1ccc(CNC(=O)CC2c3ccccc3N=C(N3CCCCC3)N2c2ccccc2)cc1 (centres undefined) | 37.1 µM |  | 30.7 µM |  | 39.3 µM | 36.6 µM |  | 33.9 µM | 8.9% | Not toxic |
